Measurements taken from ChEMBL document CHEMBL4339225, “Self-assembling Releasable Thiocolchicine-Diphenylbutenylaniline Conjugates” (ACS Med Chem Lett, 2019).

Legend:
HepG2 = assay: Antiproliferative activity against human HepG2 cells assessed as reduction in cell number incubated for 72 hrs; format: functional; settings: HepG2, 72 h
MCF7 = assay: Antiproliferative activity against human MCF7 cells assessed as reduction in cell number incubated for 72 hrs; format: functional; settings: MCF7, 72 h
[1] = Self-assembling property assessed as hydrodynamic diameter by dynamic light scattering method; format: physicochemical
[2] = Stability assessed as Celite-supported formulation of Pseudomonas cepacia lipase PS-mediated drug hydrolysis in presence of pH 7 phosphate buffer by reversed-phase HPLC; format: ADME; settings: read-out: Drug degradation
HeLa = assay: Antiproliferative activity against human HeLa cells assessed as reduction in cell number incubated for 72 hrs; format: functional
[3] = Drug metabolism assessed as Celite-supported formulation of Pseudomonas cepacia lipase PS-mediated 2-Amino-N-((S)-1,2,3-trimethoxy-10-methylsulfanyl-9-oxo-5,6,7,9-tetrahydro-benzo[a]heptalen-7-yl)-acetamide trifluoroacetic acid formation in presence of pH 7 phosphate buffer by reversed-phase HPLC; format: ADME
[4] = Colloidal stability of the compound in nanoparticle form at 0.5 mg/mL at acidic pH conditions; format: physicochemical
In short: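 Zeta potential was measured against pH at 0.5 mg/mL nanoparticle concentration and fixed ionic strength (1 mM KCl). pH was adjusted across 2–12 with 0.1 M NaOH or HCl. Hydrodynamic diameter was also followed over the same range.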

[5] = Self-assembling property assessed as polydispersity index by dynamic light scattering method; format: physicochemical
[6] = Drug metabolism assessed as Celite-supported formulation of Pseudomonas cepacia lipase PS-mediated 4-((4-(4-(1,2-diphenylbut-1-enyl)phenylamino)-4-oxobutyl)disulfanyl)butanoic acid formation in presence of pH 7 phosphate buffer by reversed-phase HPLC; format: ADME
[7] = Colloidal stability of the compound in nanoparticle form in Ph 7 PBS at 0.5 mg/mL in presence of 10 to 100 mM KCl; format: physicochemical; settings: buffer
In short: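 Nanoparticles were held at 0.5 mg/mL in PBS buffered to pH 7.4, with KCl at 0, 10, 25, 50 and 100 mM. Zeta potential and hydrodynamic diameter were recorded at each ionic strength.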

[8] = Self-assembling property assessed as zeta potential by dynamic light scattering method; format: physicochemical
[9] = Drug level treated with 9-[4-(1,2-Diphenyl-but-1-enyl)-phenylcarbamoyl]-nonanoic acid 3-{2-acetoxy-5-[((S)-1,2,3-trimethoxy-10-methylsulfanyl-9-oxo-5,6,7,9-tetrahydro-benzo[a]heptalen-7-ylcarbamoyl)-methylcarbamoyloxymethyl]-phenyl}-propyl ester assessed as porcine pancreas lipase type 2-mediated compound formation in presence of pH 7 phosphate buffer by reversed-phase HPLC; format: ADME, Sus scrofa; settings: pig
In short: (§1)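 Analytical-scale incubation was run overnight in 15:85 DMSO/phosphate buffer (20 mM, pH 7) with 1% n-BuOH and porcine pancreatic lipase. Starting-material hydrolysis and released products were quantified by reversed-phase HPLC.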

[10] = Drug level treated with 4-{3-[4-(1,2-Diphenyl-but-1-enyl)-phenylcarbamoyl]-propyldisulfanyl}-butyric acid 3-{2-acetoxy-5-[((S)-1,2,3-trimethoxy-10-methylsulfanyl-9-oxo-5,6,7,9-tetrahydro-benzo[a]heptalen-7-ylcarbamoyl)-methylcarbamoyloxymethyl]-phenyl}-propyl ester assessed as Celite-supported formulation of Pseudomonas cepacia lipase PS-mediated compound formation in presence of pH 7 phosphate buffer by reversed-phase HPLC; format: ADME
[11] = Drug metabolism assessed as porcine pancreas lipase type 2-mediated 10-(4-(1,2-diphenylbut-1-enyl)phenylamino)-10-oxodecanoic acid formation in presence of pH 7 phosphate buffer by reversed-phase HPLC; format: ADME, Sus scrofa; settings: pig; in short: as §1
[12] = Stability assessed as porcine pancreas lipase type 2-mediated drug hydrolysis in presence of pH 7 phosphate buffer by reversed-phase HPLC; format: ADME, Sus scrofa; settings: pig, porcine pancreas lipase type 2, pH 7; read-out: Drug degradation; in short: as §1

Structure (SMILES) | GI50 (HepG2) [µM] | GI50 (MCF7) [µM] | Activity [1] [nm] | metabolised [2] [%] | GI50 (HeLa) [µM] | Drug metabolism [3] | Stability [4] | Activity_index [5] | Drug metabolism [6] | Stability [7] | Activity [8] [mV] | Drug uptake [9] | Drug uptake [10] | Drug metabolism [11] | metabolised [12] [%]
CC/C(=C(\c1ccccc1)c1ccc(NC(=O)CCCSSCCCC(=O)OCCCc2cc(COC(=O)NCC(=O)N[C@H]3CCc4cc(OC)c(OC)c(OC)c4-c4ccc(SC)c(=O)cc43)ccc2OC(C)=O)cc1)c1ccccc1 | > 30 | 0.71 | 344 | 88 | 2.8 | Metabolite_Detected | Unstable | 0.147 | Metabolite_Detected | Stable | -46.47 | – | – | – | –
CC/C(=C(\c1ccccc1)c1ccc(N)cc1)c1ccccc1 | 28.2 | – | – | – | > 30 | – | – | – | – | – | – | Active | Active | – | –
CC/C(=C(\c1ccccc1)c1ccc(NC(=O)CCCCCCCCC(=O)OCCCc2cc(COC(=O)NCC(=O)N[C@H]3CCc4cc(OC)c(OC)c(OC)c4-c4ccc(SC)c(=O)cc43)ccc2OC(C)=O)cc1)c1ccccc1 | > 30 | 0.87 | 412.9 | – | 4.2 | – | Unstable | 0.17 | – | Stable | -33.51 | – | – | Metabolite_Detected | 85
CC/C(=C(\c1ccccc1)c1ccc(NC(=O)CCCCCCCCC(=O)O)cc1)c1ccccc1 | 25.6 | > 30 | – | – | > 30 | – | – | – | – | – | – | Active | – | – | –
COc1cc2c(c(OC)c1OC)-c1ccc(SC)c(=O)cc1[C@@H](NC(=O)CN)CC2 | – | – | – | – | – | – | – | – | – | – | – | Active | Active | – | –
CC/C(=C(\c1ccccc1)c1ccc(NC(=O)CCCSSCCCC(=O)O)cc1)c1ccccc1 | > 30 | > 30 | – | – | > 30 | – | – | – | – | – | – | – | – | – | –
